High-throughput results as filed in PubChem.
Sampled rows, rich in hits. Any-hit rate of the full collection: about 1.4%.
SUMO HTRF inh: inhibitors of in vitro SUMOylation cascade, primary screen, biochemical, HTRF, uHTS. SUMO-conjugating enzyme UBC9 (Homo sapiens), P63279. HTRF SUMOylation assay, SAE1/SAE2 + UBC9. inhibition, % at 35 µM. 290,000 compounds, 0.36% hits; in the data active means inhibition above about 50%, passing the limit was not always enough; inconclusive means no clear call, values can overlap the other calls
Target sequence (P63279 whole entry, looked up): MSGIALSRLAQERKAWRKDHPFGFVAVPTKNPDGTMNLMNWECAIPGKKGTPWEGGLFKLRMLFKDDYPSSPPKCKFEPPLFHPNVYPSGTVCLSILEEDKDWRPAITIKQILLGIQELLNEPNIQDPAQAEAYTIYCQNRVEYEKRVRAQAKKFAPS
ZTA DNA inh: blocks Epstein-Barr virus ZTA, an EBNA-1 counter-screen; P03206; ZTA-DNA binding, fluorescence polarization; inhibition, % at 11 µM; 320,000 compounds, 0.15% hits; in the data active means inhibition above about 33%
Target sequence (P03206 whole entry, looked up): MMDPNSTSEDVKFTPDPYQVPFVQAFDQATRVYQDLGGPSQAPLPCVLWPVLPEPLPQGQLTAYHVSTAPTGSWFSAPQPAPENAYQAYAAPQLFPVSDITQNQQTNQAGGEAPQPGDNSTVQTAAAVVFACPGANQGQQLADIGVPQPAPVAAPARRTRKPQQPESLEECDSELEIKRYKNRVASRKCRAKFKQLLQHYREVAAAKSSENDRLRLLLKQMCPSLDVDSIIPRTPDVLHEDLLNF
HCV core dimer: inhibitors of HCV core protein dimerization, primary screen, biochemical, TR-FRET, high-throughput; TR-FRET GST/Flag-core106 dimerization, 1536-well; inhibition, % at 5 µM; 300,000 compounds, 0.33% hits;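 active means inhibition above the mean of all tested compounds plus 3 SD, set per screening campaign, cut at about 45% in these data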
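Assay system – GST-tagged and Flag-tagged HCV core protein residues 1-106 · Quantity – core106 proteins, GST 13.5 nM and Flag 17 nM · Benchmarks – unlabelled core106 and no-GST-core106 wells · Read-out basis – percent inhibition of core106 dimerization signal · Detection – time-resolved FRET, ex 340 nm, em 617 and 671 nm · Schedule – 4 h at 22.5 °C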
HCV NS3 hel inh: inhibitors of HCV NS3 helicase, primary screen, biochemical, Cy5 molecular beacon fluorescence; Hepatitis C virus NS3 helicase; NS3 helicase DNA unwinding; inhibition, % at 10.9 µM; 290,000 compounds, 0.56% hits; AID 1800, 2009;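 active means inhibition above the mean of all tested compounds plus 3 SD, set per campaign, cut at about 35% in these data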;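 further: 0% = DMSO wells and 100% = thioflavine S control wells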
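Compound dosing – single dose, 10.9 µM nominal final, DMSO 0.8% final · System – NS3 helicase fragment of HCV · Buffer or medium – MOPS pH 6.5, MgCl2, DTT, Tween20, BSA · Signal – Cy5 beacon fluorescence read at start and 1 h · Also added – annealed dual-labelled DNA beacon duplex, ATP-started · Schedule – 1 h at 25 °C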
EBNA-1 inh: EBNA-1 DNA-binding inhibitors, primary screen, biochemical, fluorescence polarization | inhibition, % at 14.8 µM | 300,000 compounds, 0.34% hits; in the data active means inhibition above about 28%
Active calls of the source: *; u = inconclusive; x = no result shown.

SMILES	SUMO HTRF inh	ZTA DNA inh	HCV core dimer	HCV NS3 hel inh	EBNA-1 inh
O=C(CN1C(=O)c2ccccc2C1=O)NC1CCC(O)CC1 (stereo not drawn)	x	10	x	x	x
COc1ccc(S(=O)(=O)N(Cc2ccccc2)c2ccccc2C(=O)O)cc1	-1	5	7	-13	-5
CCc1ccc(-n2cccc2/C=C2/C(=N)N3C(=NC2=O)SN=C3S(C)(=O)=O)cc1	50	-1	49*	21	10
O=C(NCCCNC(=O)c1cnccn1)c1cccc(F)c1	3	-9	2	5	-7
O=C(N/N=C1\C/C(=N\NC(=O)c2ccncc2)c2ccccc21)c1ccncc1	52*	-19	3	-2	-13
O=C(OCC(=O)c1ccc(Cl)s1)c1cnccn1	21	1	54*	20	8
CC(C)N(CCNC(=O)c1nn(Cc2ccccc2)c(=O)c2ccccc12)C(C)C	11	-19	1	-5	2
COc1ccc(C2C(C(=O)c3ccc(C)o3)=C(O)C(=O)N2c2cc(C)on2)cc1OC (stereo not drawn)	18	12	5	13	7
CC(OC(=O)c1ccc(NC(=O)CC#N)cc1)C(=O)Nc1ccc(Oc2ccccc2)cc1 (stereo not drawn)	-44	3	47*	17	9
N#Cc1c(N)sc(=S)c2c1CCN(Cc1ccccc1)C2	67*	-5	57*	x	-8
COC(=O)CSc1ncnc2c1sc1nc(-c3ccco3)c3c(c12)CC(C)(C)OC3	15	-6	64*	20	9
COc1ccc(N2CCN(CC(=O)c3ccc(Cl)cc3)CC2)cc1	14	-4	3	-10	9
COc1ccc(CC(=O)Nc2ccc(-c3nnc(-c4ccccc4)o3)cc2)cc1OC	6	8	83*	5	13
CC(C)c1nnc(NC(=O)Cc2cccs2)s1	-1	13	-2	-4	7
COc1ccc2oc(=O)c(/C(C)=N/Nc3nc(-c4cc(C)ccc4C)cs3)cc2c1	14	-1	56*	7	4
O=C(O)CSc1cc(C(=O)c2ccccc2O)cn2c(=O)c3c4c(sc3nc12)CCCC4	50*	x	x	22	x
O=[N+]([O-])c1cc(/C=N\Nc2nccs2)ccc1O	70*	x	x	19	x
COc1ccccc1/C=C(/CC(=O)NCc1ccc(F)cc1)c1nc2ccccc2s1	14	-6	67*	2	-8
COc1ccc([C@H]2CC(=O)C=C(c3ccc(Oc4ccccc4)cc3)C2)cc1OC	x	-3	x	x	x
O=C(CC1N=C2c3ccccc3N=C(SCc3ccc(F)cc3)N2C1=O)NCc1ccco1 (stereo not drawn)	13	-9	0	14	8
O=C1/C(=C\c2ccco2)SC(=S)N1c1ccccc1	26	11	-5	37*	6
Cc1cccc(OCC(=O)N(Cc2ccccc2)c2c(N)n(Cc3ccccc3)c(=O)[nH]c2=O)c1	x	16	x	x	x
COc1ccc(Cc2nnc(SCC(=O)Nc3ccccc3C#N)o2)cc1	1	-15	-10	28	1
S=c1nc[nH]c2c1sc1nc(N3CCOCC3)c3c(c12)CCCC3	33	4	61*	15	7
O=C(c1ccc(N2CCN(C(=O)c3ccc(F)c(F)c3)CC2)cc1)c1cccc(F)c1	11	-6	4	9	2
SMILES	SUMO HTRF inh	ZTA DNA inh	HCV core dimer	HCV NS3 hel inh	EBNA-1 inh
COc1ccc(C(=O)Nc2ccccc2C(=O)NC(Cc2ccc(O)cc2)C(=O)NNC(=O)c2ccc(C)cc2)cc1 (stereo not drawn)	32	-30	7	1	-9
O=C(Nc1ccc2nc(-c3ccco3)c(-c3ccco3)nc2c1)N1CCCCCC1	58*	41*	75*	49*	24
C/C(=N\NC(=O)CNc1cccc2ccccc12)c1ccccc1	80*	22	0	-1	3
O=C1CC(/C=C/c2ccco2)=Nc2ccccc2N1	34	3	58*	33	8
COc1ccc(C2C(C#N)=C(N)SC(N)=C2C#N)cc1OC	0	12	61*	1	9
Cc1ccc(S(=O)(=O)N2[C@@H](c3ccccc3F)C(C(=O)O)=CC[C@H]2c2cccc(Cl)c2)cc1	x	11	5	x	10
CC(C)CN(C(=O)COC(=O)c1cc2c(s1)CCC2)C1CCS(=O)(=O)C1 (stereo not drawn)	11	2	88*	27	8
COc1ccc2c(C)c(C(=O)NCC(C)O)oc2c1OC (stereo not drawn)	59*	-1	5	-1	1
CCSc1ncnc2c1sc1nc(-c3ccco3)c3c(c12)CC(C)(C)OC3	25	-7	65*	27	2
CC1(C)Cc2c(C#N)c(N3CCN(C(=O)c4ccccc4)CC3)nc(-c3ccco3)c2CS1	12	16	87*	23	-1
Fc1cccc(Cl)c1CNCc1cccnc1	12	-3	3	6	-9
CCOc1ccc(CCNC(=O)COC(=O)c2nccnc2N)cc1OCC	x	-6	-2	x	-15
CC1(O)C(=O)C=C2C=C(c3ccc(C#N)cc3)OC=C2C1=O (stereo not drawn)	x	-4	55*	x	2
O=C(O)CSc1nc2sc3c(c2c(=O)n1Cc1ccccc1)CCCCC3	11	20	18	-15	12
CC1CCCCN1C(=O)COC(=O)c1cccc(NS(=O)(=O)c2ccccc2)c1 (stereo not drawn)	x	-10	-1	x	0
Oc1ccc(Cl)cc1CNc1cccc2cccnc12	66*	7	5	-2	-6
Cc1ccc(S(=O)(=O)N(C)C)cc1NC(=O)CCNC(=O)c1ccco1	-8	-8	-23	0	-12
O=C(CSc1nnc(Nc2ccccc2F)s1)c1cc2ccccc2o1	13	-5	16	11	3
CCOC(=O)NC(=O)CSc1ccc(S(=O)(=O)N(C)C2CCCCC2)cn1	x	-1	x	x	x
CCCS(=O)(=O)c1nc(S(=O)(=O)c2ccc(C)cc2)c(NCCCN2CCCC2=O)s1	8	6	-2	4	-10
O=C1c2ccccc2C(=O)c2c1cccc2N(CCO)CCO	-6	-18	-44	5	-3
CC(C)CC(=O)Nc1ccc2oc(-c3cccnc3)nc2c1	53*	-12	0	2	-5
CC1CCN(CC(=O)Nc2ccc(C(=O)N3CCCCC3)cc2)CC1	2	-12	-11	1	2
Cc1cccc(C)c1N1C(=O)[C@@H]2C(c3ccccc3Cl)=NO[C@@H]2C1=O	-10	8	1	-1	8
O=C(c1ccccc1)c1ccc2nc(-c3ccc(NC(=O)c4ccccc4Br)cc3)[nH]c2c1	-12	-2	14	-13	45*
C#CCSc1nsc(SCC#C)c1C#N	-10	-3	63*	7	3
